Experimental data: ChEMBL document CHEMBL1138239, “Probing molecular interactions within class II MHC Aq/glycopeptide/T-cell receptor complexes associated with collagen-induced arthritis” (2007)
*1 amine or outer side, *2 acyl side, *3 side chain or, on linkers, in order; H or OH if unused. Where a SMILES comes first, the peptide text is derived from it. [ ]: non-standard residue; d: D form. X4 = NC[C@@H](CC[C@H](N[*:1])C(=O)[*:2])O[C@@H]1O[C@H](CO)[C@H](O)[C@H](O)[C@H]1O; X2 = C[C@H](N[*:1])C(=O)CCC(=O)[*:2]; X5 = C[C@@H](/C=C/CC(=O)[*:2])N[*:1]

Experiments:
Format in all cases: functional, Mus musculus
[1] = Induction of immune response of T-cell HD13.10 hybridoma in presence of antigen-presenting spleen cells expressing Aq assessed as drug concentration required to induce IL2 secretion after 24 hrs by ELISA
Outline: (§1)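 5 × 10⁴ hybridoma cells co-cultured with 5 × 10⁵ syngeneic spleen cells and glycopeptide at 0, 0.00128, 0.0064, 0.032, 0.16, 0.8, 4, 20 µM for 24 h. Supernatant frozen, then IL-2 measured by sandwich ELISA (rat anti-mouse IL-2 capture and biotin detection, DELFIA read-out) against a recombinant mouse IL-2 standard. Score is the lowest concentration giving IL-2 at 6% of the maximal response to the native CII259-273 glycopeptide reference.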

[2] = Induction of immune response of T-cell HCQ.6 hybridoma in presence of antigen-presenting spleen cells expressing Aq assessed as drug concentration required to induce IL2 secretion after 24 hrs by ELISA; outline: as §1
[3] = Induction of immune response of T-cell 22a1-7E hybridoma in presence of antigen-presenting spleen cells expressing Aq assessed as drug concentration required to induce IL2 secretion after 24 hrs by ELISA; outline: as §1
[4] = Induction of immune response of T-cell HCQ.3 hybridoma in presence of antigen-presenting spleen cells expressing Aq assessed as drug concentration required to induce IL2 secretion after 24 hrs by ELISA; outline: as §1
[5] = Induction of immune response of T-cell HNC.1 hybridoma in presence of antigen-presenting spleen cells expressing Aq assessed as drug concentration required to induce IL2 secretion after 24 hrs by ELISA; outline: as §1
[6] = Induction of immune response of T-cell HMIR.2 hybridoma in presence of antigen-presenting spleen cells expressing Aq assessed as drug concentration required to induce IL2 secretion after 24 hrs by ELISA; outline: as §1
[7] = Induction of immune response of T-cell HD13.9 hybridoma in presence of antigen-presenting spleen cells expressing Aq assessed as drug concentration required to induce IL2 secretion after 24 hrs by ELISA; outline: as §1
[8] = Induction of immune response of T-cell HCQ.2 hybridoma in presence of antigen-presenting spleen cells expressing Aq assessed as drug concentration required to induce IL2 secretion after 24 hrs by ELISA; outline: as §1

Compound | Activity [1] [µM] | Activity [2] [µM] | Activity [3] [µM] | Activity [4] [µM] | Activity [5] [µM] | Activity [6] [µM] | Activity [7] [µM] | Activity [8] [µM]
CC[C@H](C)[C@H](NC(=O)CN)C(=O)N[C@@H](C)C(=O)CCC(=O)N[C@@H](Cc1ccccc1)C(=O)N[C@@H](CC[C@H](CN)O[C@@H]1O[C@H](CO)[C@H](O)[C@H](O)[C@H]1O)C(=O)NCC(=O)N[C@@H](CCC(=O)O)C(=O)N[C@@H](CCC(N)=O)C(=O)NCC(=O)N1CCC[C@H]1C(=O)N[C@@H](CCCCN)C(=O)NCC(=O)N[C@@H](CCC(=O)O)C(=O)N[C@H](C(=O)O)[C@@H](C)O (H-GI[X2]F[X4]GEQGPKGET-OH) | 0.8 | 0.8 | 4 | 0.8 | 4 | 4 | 0.8 | 0.8
CC[C@H](C)[C@H](NC(=O)CN)C(=O)N[C@@H](C)/C=C/CC(=O)N[C@@H](Cc1ccccc1)C(=O)N[C@@H](CC[C@H](CN)O[C@@H]1O[C@H](CO)[C@H](O)[C@H](O)[C@H]1O)C(=O)NCC(=O)N[C@@H](CCC(=O)O)C(=O)N[C@@H](CCC(N)=O)C(=O)NCC(=O)N1CCC[C@H]1C(=O)N[C@@H](CCCCN)C(=O)NCC(=O)N[C@@H](CCC(=O)O)C(=O)N[C@H](C(=O)O)[C@@H](C)O (H-GI[X5]F[X4]GEQGPKGET-OH) |  | 20 |  | 20 |  |  |  | 20
